Converted amounts (≈) assume the structure as drawn. The source made the active and inactive calls. No cut-off for these calls is given here. Bridge positions count the residues as written; N and C are the ends. Peptide text beside a SMILES is read from it.
Key:
[1] = test system: RAW264.7; assay: Antiinflammatory activity in mouse RAW264.7 cells assessed as inhibition of LPS-induced NFkappaB translocation from cytoplasm to nucleus at 20 ug/mL preincubated for 1 hr prior to LPS-challenge measured after 3 hrs by Western blotting analysis relative to LPS-treated control; assay type: functional
Method in brief: (§1)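 RAW 264.7 cells (1 × 10^6/well) were serum-starved in RPMI-1640 for 16 h. They were pretreated with peptide (0, 5, 10, 20 µg/mL) for 1 h, then given LPS (E. coli 055:B5, 0 or 100 ng/mL) for 3 h. Cells were washed in ice-cold PBS, and cytoplasmic or nuclear fractions were blotted for TLR4, JNK, NF-κB p65 and β-actin. Control was LPS alone.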

[2] = test system: RAW264.7; assay: Antiinflammatory activity in mouse RAW264.7 cells assessed as inhibition of LPS-induced JNK1 expression preincubated for 1 hr prior to LPS-challenge measured after 3 hrs by Western blotting analysis; assay type: functional, cell-based; method in brief: as §1
[3] = test system: RAW264.7; assay: Antiinflammatory activity in mouse RAW264.7 cells assessed as inhibition of LPS-induced TLR4 expression preincubated for 1 hr prior to LPS-challenge measured after 3 hrs by Western blotting analysis; assay type: functional, cell-based; method in brief: as §1
[4] = test system: RAW264.7; assay: Antiinflammatory activity in mouse RAW264.7 cells assessed as inhibition of LPS-induced MCP1 production after 24 hrs by ELISA; assay type: functional, cell-based
Method in brief: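 RAW 264.7 cells (2 × 10^5) were plated and allowed to adhere. They were given peptide (2.5, 5, 10, 20 µg/mL) with or without LPS (E. coli 055:B5, 20 ng/mL) for 24 h. Supernatant TNF-α, IL-6 and MCP-1 were measured by ELISA at A450. Controls were LPS alone and untreated cells. Mean ± SEM of three separate experiments.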

[5] = test system: RAW264.7; assay: Cytotoxicity against mouse RAW264.7 cells at 100 ug/mL after 24 hrs by MTT assay relative to control; assay type: cell-based; conditions: raw264.7, 24 h
[6] = test system: RAW264.7; assay: Cytotoxicity against mouse RAW264.7 cells at <25 ug/mL after 24 hrs by MTT assay; assay type: cell-based; conditions: raw264.7, 24 h
[7] = Toxicity in human RBC assessed as induction of hemolysis at 25 ug/mL after 30 mins relative to control; assay type: cell-based, Erythrocyte; conditions: red blood cells (RBC), read-out: Activity
Method in brief: (§2)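 Human red blood cells incubated with peptide. Hemoglobin release read as absorbance at 540 nm and expressed against 1% Triton X-100 as positive control.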

[8] = Toxicity in human RBC assessed as induction of hemolysis at 12.5 ug/mL after 30 mins relative to control; assay type: cell-based, Erythrocyte; conditions: red blood cells (RBC), read-out: Activity; method in brief: as §2
[9] = test system: Escherichia coli; assay: Bactericidal activity against Escherichia coli ATCC 25922 at 10 times MIC after 60 mins by colony counting assay (reference value: 296 CFU); assay type: functional
[10] = test system: Escherichia coli; assay: Bactericidal activity against Escherichia coli ATCC 25922 at 10 times MIC after 5 mins by colony counting assay (reference value: 47.7 CFU); assay type: functional
[11] = test system: Escherichia coli; assay: Bactericidal activity against Escherichia coli ATCC 25922 at 5 times MIC after 10 mins by colony counting assay (reference value: 58.3 CFU); assay type: functional
[12] = test system: Escherichia coli; assay: Bactericidal activity against Escherichia coli ATCC 25922 at 5 times MIC after 5 mins by colony counting assay (reference value: 47.7 CFU); assay type: functional
[13] = test system: Escherichia coli; assay: Bactericidal activity against Escherichia coli ATCC 25922 at MIC after 20 mins by colony counting assay (reference value: 79.3 CFU); assay type: functional
[14] = test system: Pseudomonas aeruginosa; assay: Antibacterial activity against Pseudomonas aeruginosa ATCC 27853 treated with MgCl2 after 16 hrs by broth dilution method; assay type: functional; conditions: ATCC 27853, 16 h
Method in brief: (§3)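 Salt sensitivity of the MIC. Peptide was tested in water, NaCl, CaCl2, MgCl2 or PBS (Na2HPO4-NaH2PO4, pH 7.4), with every salt at 150 mM. Values are means of three independent experiments, each run in duplicate.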

[15] = test system: Pseudomonas aeruginosa; assay: Antibacterial activity against Pseudomonas aeruginosa ATCC 27853 treated with CaCl2 after 16 hrs by broth dilution method; assay type: functional; conditions: ATCC 27853, 16 h; method in brief: as §3
[16] = test system: Staphylococcus aureus; assay: Antibacterial activity against Staphylococcus aureus ATCC 2592 treated with CaCl2 after 16 hrs by broth dilution method; assay type: functional; conditions: ATCC 2592, 16 h; method in brief: as §3
[17] = test system: Escherichia coli; assay: Antibacterial activity against Escherichia coli ATCC 25922 treated with CaCl2 after 16 hrs by broth dilution method; assay type: functional; conditions: ATCC 25922, 16 h; method in brief: as §3
[18] = test system: Bacillus subtilis; assay: Antibacterial activity against Bacillus subtilis 6633 treated with PBS after 16 hrs by broth dilution method; assay type: functional; conditions: Bacillus subtilis, 6633, 16 h; method in brief: as §3
[19] = test system: Pseudomonas aeruginosa; assay: Antibacterial activity against Pseudomonas aeruginosa ATCC 27853 treated with PBS after 16 hrs by broth dilution method; assay type: functional; conditions: ATCC 27853, 16 h; method in brief: as §3
[20] = test system: Candida albicans; assay: Antifungal activity against Candida albicans ATCC 2002 treated with NaCl after 16 hrs by broth dilution method; assay type: functional; conditions: ATCC 2002, 16 h; method in brief: as §3
[21] = test system: Pseudomonas aeruginosa; assay: Antibacterial activity against Pseudomonas aeruginosa ATCC 27853 treated with NaCl after 16 hrs by broth dilution method; assay type: functional; conditions: ATCC 27853, 16 h; method in brief: as §3
[22] = test system: Bacillus subtilis; assay: Antibacterial activity against Bacillus subtilis 6633 treated with water after 16 hrs by broth dilution method; assay type: functional; conditions: Bacillus subtilis, 6633, 16 h; method in brief: as §3
[23] = test system: Escherichia coli; assay: Antibacterial activity against Escherichia coli ATCC 25922 treated with water after 16 hrs by broth dilution method; assay type: functional; conditions: ATCC 25922, 16 h; method in brief: as §3
[24] = test system: Candida albicans; assay: Antifungal activity against ampicillin, benzylpencillin-resistant Candida albicans 08022821 after 16 hrs by broth dilution method; assay type: functional; conditions: Candida albicans, 08022821, 16 h
Method in brief: (§4)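 MIC read-out, reported in µg/mL with µM equivalents. Each value is the mean of three independent experiments, each run in duplicate.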

[25] = test system: Bacillus subtilis; assay: Antibacterial activity against Bacillus subtilis 6633 after 16 hrs by broth dilution method; assay type: functional; conditions: Bacillus subtilis, 6633, 16 h
Method in brief: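 MIC determined by an earlier in-house method. Values are means of three independent experiments, each run in duplicate.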

[26] = test system: Staphylococcus aureus; assay: Antibacterial activity against ampicillin, benzylpencillin-resistant Staphylococcus aureus 08A865 after 16 hrs by broth dilution method; assay type: functional; conditions: 08A865, 16 h; method in brief: as §4
[27] = test system: Escherichia coli; assay: Antibacterial activity against Escherichia coli 08A852 assessed as cell swelling after 30 mins by scanning electron microscopic analysis; assay type: functional, organism-based
Method in brief: (§5)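 E. coli (about 2 × 10^7 CFU/mL) was exposed to peptide at 1 × MIC, 37 °C, 30 min, beside an untreated control. Cells were pelleted, fixed in 2.5% buffered glutaraldehyde (4 °C, 2 h), post-fixed in 1% osmium tetroxide (2 h), dehydrated through graded ethanol, frozen in tert-butyl alcohol and vacuum-dried, then imaged by SEM.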

[28] = test system: Escherichia coli; assay: Antibacterial activity against Escherichia coli ATCC 25922 assessed as plasma membrane rupture after 30 mins by scanning electron microscopic analysis; assay type: functional, organism-based; method in brief: as §5
[29] = test system: RAW264.7; assay: Antiinflammatory activity in mouse RAW264.7 cells assessed as inhibition of LPS-induced NO production after 24 hrs by spectrophotometric analysis; assay type: functional, cell-based
Method in brief: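 RAW 264.7 cells (1 × 10^7) in RPMI-1640 with 10% FBS and penicillin/streptomycin were treated with peptide (2.5, 5, 10, 20 µg/mL) with or without LPS (E. coli 055:B5, 100 ng/mL) for 24 h. Medium nitrite was measured with Griess reagent at A540 against a NaNO2 standard curve. Control was LPS alone. Mean ± SEM of three separate experiments.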

[30] = test system: Escherichia coli; assay: Antibacterial activity against ampicillin, benzylpencillin-resistant Escherichia coli 08A866 after 16 hrs by broth dilution method; assay type: functional; conditions: 08A866, 16 h; method in brief: as §4

CC[C@H](C)[C@H](NC(=O)[C@H](Cc1cnc[nH]1)NC(=O)[C@H](CO)NC(=O)[C@@H](NC(=O)[C@@H](NC(=O)[C@@H](NC(=O)[C@@H](NC(=O)[C@H](CCCNC(=N)N)NC(=O)[C@H](CC(C)C)NC(=O)[C@H](CCCCN)NC(=O)[C@H](CCC(=O)O)NC(=O)[C@H](CCCCN)NC(=O)[C@H](CC(C)C)NC(=O)[C@H](CCCCN)NC(=O)[C@@H]1CSSC[C@H](NC(=O)[C@H](CCCCN)NC(=O)[C@@H](N)CCCNC(=N)N)C(=O)N[C@@H](CC(N)=O)C(=O)N[C@@H](Cc2ccccc2)C(=O)N[C@@H](CC(C)C)C(=O)N1)[C@@H](C)O)C(C)C)[C@@H](C)CC)[C@@H](C)O)C(=O)N[C@@H](CC(=O)O)C(=O)N[C@@H](CCCCN)C(=O)N[C@H](C(=O)N[C@@H](CC(C)C)C(=O)N[C@@H](CCCNC(=N)N)C(=O)N1CCC[C@H]1C(=O)N[C@@H](CCC(N)=O)C(=O)NCC(=O)O)C(C)C (H-RKCNFLCKLKEKLRTVITSHIDKVLRPQG-OH; disulfide 3-7)
inhibition at 20 µg/mL [1]: 74% | inhibition [2]: Dose-dependent effect | inhibition [3]: Dose-dependent effect | inhibition [4]: Dose-dependent effect | Activity [5]: 3.3% | Activity [6]: Non-toxic | hemolysis at 0.5 h, 25 ug/mL [7]: 3.5% | hemolysis at 0.5 h, 12.5 ug/mL [8]: 2.5% | CFU [9]: 0 | CFU [10]: 11.3 | CFU [11]: 10 | CFU [12]: 29.7 | CFU [13]: 11.3 | MIC [14]: 18.8 µg/mL (≈ 5.48 µM) | MIC [15]: 18.8 µg/mL (≈ 5.48 µM) | MIC [16]: 4.69 µg/mL (≈ 1.37 µM) | MIC [17]: 2.35 µg/mL (≈ 0.686 µM) | MIC [18]: > 100 µg/mL | MIC [19]: 9.38 µg/mL (≈ 2.74 µM) | MIC [20]: 2.35 µg/mL (≈ 0.686 µM) | MIC [21]: 9.38 µg/mL (≈ 2.74 µM) | MIC [22]: > 100 µg/mL | MIC [23]: 4.69 µg/mL (≈ 1.37 µM) | MIC [24]: 2.74 µM (≈ 9.38 µg/mL) | MIC [25]: > 100 µg/mL | MIC [26]: 2.74 µM (≈ 9.38 µg/mL) | Activity [27]: Active | Activity [28]: Active | inhibition [29]: Dose-dependent effect | MIC [30]: 2.74 µM (≈ 9.38 µg/mL)
